In PMC11529803 (Medicinal chemistry research : an international journal for …, 2024):
Counter-ions that a name gives are not always drawn.

How the values were obtained:
[1] = L-cystine crystallization inhibition assay; conditions: for EC50 relative to parent LH708: metabolites of LH708
Method in brief: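 Supersaturated L-cystine solution was held with test compound over a concentration range for 72 h at 20 °C, then centrifuged at 14,000 rpm for 10 min at room temperature. Supernatant was diluted 10-fold in water and run in triplicate: potassium cyanide in PBS pH 7.4, 25 min shaking, then sodium nitroprusside, with absorbance read at 530 nm. Cystine was read off a standard curve; EC50 came from nonlinear regression.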

[2] = Crystal growth inhibition by in situ atomic force microscopy; conditions: in situ AFM on {0001} growth hillocks
Method in brief: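 Real-time in situ AFM in a fluid cell on hexagonal L-cystine crystals grown from aqueous supersaturated solution (pH 6.3), filtered and air-dried. Surface regenerated for 20 min by flowing supersaturated 2 mM cystine at 20 mL/h. Velocities of {1010} steps on the {0001} basal plane were measured without inhibitor (Vo), then with test compound at 15, 30 and 45 µM under identical conditions.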

[3] = In vivo metabolism and pharmacokinetics of LH708; parameters: species or system Slc3a1 KO male mice
[4] = test system: Slc3a1-knockout mouse model of cystinuria; conditions: after oral gavage; cited from earlier work
[5] = cited from earlier work

For `N[C@@H](CSSC[C@H](N)C(=O)N1CCNCC1)C(=O)N1CCNCC1` [Compound 3a, L-Cystine bis(piperazide) tetrahydrochloride], the “EC50 relative to parent LH708” value [1] was ≤ 2 fold and the “L-cystine crystal growth inhibition (step roughening and decrease of {1010} step velocity)” value [2] was “less effective than the other two compounds”.

For `CN1CCN(C(=O)[C@@H](N)CSSC[C@H](N)C(=O)O)CC1.Cl.Cl.Cl` [Compound 25, S-(((R)-2-Amino-3-(4-methylpiperazin-1-yl)-3-oxopropyl)thio)-L-cysteine trihydrochloride], the “EC50 relative to parent LH708” value [1] was ≤ 2 fold.

For `Cl.Cl.Cl.Cl.N[C@@H](CSSC[C@H](N)C(=O)N1CCCC12CCNCC2)C(=O)N1CCCC12CCNCC2` [Compound 3j, L-Cystine bis(1,8-diazaspiro[4.5]decan-1-yl) tetrahydrochloride], the “reduction in L-cystine crystallization inhibition” value ([1]; relative to structure isomer 3i) was ~5 fold.

In the case of `Cl.Cl.Cl.Cl.N[C@@H](CSSC[C@H](N)C(=O)N1CCN(c2ccccc2)CC1)C(=O)N1CCN(c2ccccc2)CC1` [Compound 3e, L-Cystine bis(N′-phenylpiperazide) tetrahydrochloride], the “decrease in L-cystine crystallization inhibition activity” value ([1]; relative to LH708 (N4-methyl)) is reported as > 10 fold.

In the case of `CN1CCN(C(=O)[C@@H](N)CSSC[C@H](N)C(=O)N2CCN(C)CC2)CC1` [Compound 2, L-cystine bis(N′-methylpiperazide)], the plasma half-life ([3]; after LH708 single dose 150 μmol/kg) is listed as ~ 10 min, the main metabolic pathway ([3]; single iv or oral dose of LH708, plasma and urine) is listed as “disulfide exchange” and the “prevention of L-cystine stone formation” value [4] is listed as “active”. For the same molecule, the “chemical and metabolic stability compared with L-CDME (1)” value [5] was “chemically and metabolically more stable”.

With `Cl.Cl.N[C@@H](CSSC[C@H](N)C(=O)NCCN1CCCC1=O)C(=O)NCCN1CCCC1=O` [Compound 4e, L-Cystine bis(N′-pyrrolidin-2-one ethyleneamide) dihydrochloride] the “L-cystine crystallization inhibition activity (in words)” value [1] was “lost almost all of its crystallization inhibition activity”.
